High-throughput results as filed in PubChem BioAssay.
L929 necroptosis = inhibitors of zVAD-triggered necroptosis, primary screen, L929 cells | AID 1377, 2008 | viability rescue, % at 10 µM | 220,000 tested, 0.38% active | L929 zVAD necroptosis rescue, ATP luminescence, 24 h; with zVAD 60 µM;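 active means activation, scaled between plate controls, above about 75%, limit read from the data; inactive means activation under that limit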;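 further: 0% = zVAD with DMSO and 100% = DMSO alone without zVAD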
TNF death inh = inhibitors of TNF-alpha triggered necroptosis, primary screen, cell-based, Jurkat FADD-/-, single concentration. AID 463075, 2010. Jurkat FADD-/- TNF necroptosis rescue, ATP luminescence, 24 h; 0 = TNF only, 100 = no-TNF cells. activation (protection from cell death), % at 10 µM. 220,000 tested, 0.068% active;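 active means activation, meaning protection from cell death, of at least 50% relative to plate controls; inactive means activation below 50%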;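 further: necroptosis triggered by 40 ng/mL TNF-alpha added together with compound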
Wee1 degr inh = Wee1 degradation inhibitors, primary screen, cell-based, HeLa, Wee1K328M-luciferase, luminescence | Wee1-like protein kinase (Homo sapiens), P30291 | HeLa Luc-Wee1K328M stability; 100% = proteasome inhibitor MG132 effect | reporter increase, % at 5 µM | 220,000 tested, 1.2% active | AID 1321, 2008;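 active means activation above the mean of all tested compounds plus 3 SD, set per screening run, cut at about 8.8% in these data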;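 further: cells exposed to compound for 20 h before luminescence read; 0% = DMSO alone and 100% = MG132 at 30 µM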
Target sequence (P30291 whole entry K328M): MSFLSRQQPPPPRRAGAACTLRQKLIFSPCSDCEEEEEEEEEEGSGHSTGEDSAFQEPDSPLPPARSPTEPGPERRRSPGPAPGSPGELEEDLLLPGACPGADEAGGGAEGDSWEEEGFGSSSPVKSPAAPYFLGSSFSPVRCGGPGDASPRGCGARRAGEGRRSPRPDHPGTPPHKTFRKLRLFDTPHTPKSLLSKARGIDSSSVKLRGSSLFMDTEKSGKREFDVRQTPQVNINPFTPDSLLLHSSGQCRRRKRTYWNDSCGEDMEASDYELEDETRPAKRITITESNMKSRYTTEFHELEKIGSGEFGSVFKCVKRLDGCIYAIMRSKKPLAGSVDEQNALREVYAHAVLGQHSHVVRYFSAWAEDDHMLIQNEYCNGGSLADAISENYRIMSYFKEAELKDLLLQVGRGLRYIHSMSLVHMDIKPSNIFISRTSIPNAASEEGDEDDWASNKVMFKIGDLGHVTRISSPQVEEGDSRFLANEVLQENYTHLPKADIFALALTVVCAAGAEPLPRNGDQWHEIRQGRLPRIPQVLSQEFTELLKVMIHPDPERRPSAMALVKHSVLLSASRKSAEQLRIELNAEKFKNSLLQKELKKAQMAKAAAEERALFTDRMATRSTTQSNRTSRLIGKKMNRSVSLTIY
Pf gamet viab = late stage P. falciparum gametocyte viability inhibitors, primary screen, ATP luminescence, HTS; inhibition, % at 10.9 µM; 150,000 tested, 0.065% active; P. falciparum stage V gametocytes, 24 h;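 active means inhibition above the mean plus 3 SD of compounds within the control limits, set per campaign, cut at about 38% in these data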;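 further: 0% = DMSO wells and 100% = medium only without gametocytes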
MDM2 E3 inh = MDM2-luciferase reporter signal enhancers, primary screen, MDM2 E3 ligase inhibitor project, cell-based, luminescence, 1536-well | cell-based MDM2 ubiquitination luciferase reporter, 2 h; 0 = plate control, 100 = twice control, blank-subtracted | signal enhancement, % at 5 µM | 210,000 tested, 0.11% active | AID 1230, 2008;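 active means signal enhancement of 30% or more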;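 further: luminescence tracks abundance of the self-degrading MDM2-luciferase fusion protein; higher signal means inhibition of MDM2 E3 ligase activity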
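Material: Stable MDM2–luciferase fusion reporter cells | Amount: 2000 cells seeded into each well | Dosing: One concentration, 5 µM, with 0.2% DMSO | Incubation: 4 h cell settling then 2 h compound exposure, 37 °C | Measured by: Luciferase luminescence | Read-out basis: % enhancement relative to plate controls after blank subtraction | Benchmarks: Control and blank well means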
The depositor's hits bear a star; . = no result given; ! = a repeat was not active. Rows were chosen to be rich in hits. Some 1.6% of all compounds tested hit in one or more screens of this group.

SMILES	L929 necroptosis	TNF death inh	Wee1 degr inh	Pf gamet viab	MDM2 E3 inh
Cc1nnc(SCC(C)C)[nH]c1=O	0.7	1.2	9.4*	.	-7.6
O=C(CSc1nnc(COc2ccccc2)o1)NCCc1ccccc1	-0.3	2.7	-1.7	-6.1	-72.3
CCCCC/C(=N\NC(=O)Nc1ccccc1)c1ccccc1	7.7	0.2	9.2*	8.8	-16.1
O=c1c2c3c(sc2ncn1Cc1ccc(F)cc1)CCC3	1.2	92.5*	0.3	-33.0	-4.0
Cc1ccc2nc(-c3ccc(NC(=O)CSc4nc(N)cc(=O)[nH]4)cc3)sc2c1	-0.4	0.2	10.7*	-18.6	.
Cn1cccc1-c1nc2ccc(NC(=O)c3cccs3)cc2[nH]1	11.7	-1.0	3.7	.	-8.2
c1ccc(OCCN2C3=NCCN3c3ccccc32)cc1	-0.7	1.3	-0.9	.	-17.1
O=c1cc(N2CCOCC2)c2ccccc2o1	0.3	0.1	-1.5	.	-7.0
Cc1cc(C)nc(S/C=C/C(=O)c2ccc(F)cc2)n1	-0.6	-24.9	-1.8	.	59.2*
Cc1ccnc(SCc2nc3ccccc3s2)n1	0.1	-0.5	5.9	20.0	-16.3
O=C(CSc1cccc[n+]1[O-])Nc1ccc(C(F)(F)F)cc1[N+](=O)[O-]	5.7	0.9	1.4	10.0	-20.0
CCOC(=O)Cn1c(=O)oc2cc(S(=O)(=O)N3CCc4ccccc43)ccc21	0.2	-0.5	1.2	.	-7.2
Cc1c(NC(=S)NC(=O)C(C)(C)C)c(=O)n(-c2ccccc2)n1C	-0.8	1.1	-0.9	1.4	3.1
O=C(Nc1ccccc1Oc1ccccc1)C1CC1	1.0	-0.5	10.3*	.	-43.3
COc1ccccc1NC(=S)Nc1cccc2cnccc12	0.8	-2.1	-0.7	5.4	-12.0
COc1ccc2nc(N3CCCC3)c(C#N)cc2c1	0.3	-7.4	8.9*	.	-3.0
CCCC/C(C)=N/NC(=O)Nc1ccccc1	-0.4	-2.5	3.6	.	-13.6
O=C(C1COc2ccccc2O1)N1CCc2ccccc21 (centres undefined)	2.4	89.2*	0.2	.	-9.2
N#C/C(=C(/O)c1cccc(F)c1)c1nc2ccccc2s1	0.2	3.4	10.2*	9.8	.
c1ccc(-c2ccc(OCCCNC3CCCC3)cc2)cc1	14.0	1.6	4.7	2.4	-12.8
Cc1cc(C(=O)Nc2ccc(N3CCCCC3)cc2)no1	1.9	5.2	9.1*	-13.9	-58.4
O=C(/C=C/c1ccc([N+](=O)[O-])cc1)Nc1ncc([N+](=O)[O-])s1	0.2	-3.8	22.4*	-34.4	-62.2
Cc1ccc2oc(-c3ccco3)cc(=O)c2c1	5.5	-1.2	-2.0	1.8	-13.6
CC(C)CCNC(=O)COc1cccc2c1OC(C)(C)C2	3.5	0.8	0.5	-21.8	-22.8
Cc1cc(NC(=O)CSc2nc(C(C)C)nc3sc4c(c23)CCCC4)no1	2.6	1.5	2.3	.	-3.2
SMILES	L929 necroptosis	TNF death inh	Wee1 degr inh	Pf gamet viab	MDM2 E3 inh
Cc1cc(CNC(=O)Cn2nc(C)c([N+](=O)[O-])c2C)c2ccccc2n1	1.6	-10.8	-3.4	16.2	-1.9
CCCCCC(=O)Nc1c(-c2ccc(OC)cc2)c(=O)c2ccccc2n1C	1.7	0.7	9.9*	.	8.8
O=C(Nn1c(C2CC2)nc2ccccc2c1=O)c1ccco1	1.1	1.1	-0.7	.	-12.9
COc1cc2c(cc1OC)CN(c1nc(-c3cccnc3)nc3ccccc13)CC2	2.1	-4.4	10.2*	11.7	-8.7
C=CCc1cccc(/C=N/NC(=O)c2ccccc2OC)c1O	12.8	-10.1	8.9*	.	-52.6
Cc1ccc(C)c(Sc2ccc(NC(=O)CCl)cc2)c1	1.8	-10.2	15.7*	-7.6	-26.4
COc1ccccc1-n1cnnc1SCC(=O)Nc1cc(C(C)(C)C)nn1-c1ccccc1	105.3*	6.8	0.4	26.7	-5.4
COCCn1c(=S)[nH]c2cc(C(=O)N3CCc4ccccc43)ccc2c1=O	-1.0	-6.0	10.8*	-4.8	-7.5
COc1ccc(CNC(=O)C2CCCN(S(=O)(=O)c3cc(C)ccc3OC)C2)cc1 (centres undefined)	0.2	0.7	-4.9	-8.6	4.5
Fc1ccccc1NC(=S)N/N=C/c1ccccc1Br	0.2	-0.6	10.6*	8.0	.
Cc1cc(Cl)ccc1OCC(=O)N1CCCN(C(=O)COc2ccc(Cl)cc2C)CC1	0.1	1.5	3.5	-25.0	-9.3
COCCSc1nnc(NC(=O)CSc2ccccc2)s1	0.0	1.1	-1.9	.	-16.3
CSc1ccccc1NC(=O)c1cc(-c2cccs2)on1	0.1	-0.3	9.4*	.	-7.0
O=C(CCCOc1ccc(Cl)cc1)NCC1CCCO1 (centres undefined)	1.3	-0.1	-2.3	5.5	2.4
O=c1oc2ccccc2cc1N1CCOCC1	1.6	1.0	9.3*	-10.1	-4.8
CC(C)(C)NCc1cc2ccccc2[nH]c1=O	-0.2	0.5	-2.6	.	-13.8
CCc1nnc(NS(=O)(=O)c2ccc(NS(=O)(=O)c3ccc(NC(C)=O)cc3)cc2)s1	0.6	0.7	1.3	.	0.1
Cn1nc(-c2ccc(OCC(=O)NCC3CCCO3)cc2)c2ccccc2c1=O (centres undefined)	-0.2	-4.5	9.6*	.	-18.0
COc1ccc(C2SCCN2C(=O)c2ccc([N+](=O)[O-])cc2)cc1 (centres undefined)	0.8	6.9	-1.8	0.6	-8.8
CC(C)Nc1nnc(SCC(=O)NCc2ccc3c(c2)OCO3)s1	2.5	-0.2	-1.9	-17.2	-1.7
CCOC(=O)/C(C#N)=C/c1c[nH]c2ccccc12	1.0	1.5	10.1*!	4.5	-15.1
O=C(NCc1ccco1)c1cc(S(=O)(=O)N2CCOCC2)ccc1Cl	0.1	0.7	0.8	.	-4.0
O=C(NCc1n[nH]c(=S)n1-c1cccc(Cl)c1)c1ccc(S(=O)(=O)N2CCCC2)cc1	-0.2	-0.2	11.4*	15.8	-10.7
Cc1ccccc1OCCNC(=O)c1ccc2ccccc2n1	1.6	1.5	9.6*	.	4.3
COCc1nnc(NS(=O)(=O)c2ccc(NC(C)=O)cc2)s1	1.7	-0.2	9.9*	7.1	-5.5
O=C(Cn1ncc(Cl)c(Cl)c1=O)NC1CCS(=O)(=O)C1 (centres undefined)	-0.7	0.1	9.5*	-5.9	.
